Screening results from PubChem BioAssay.
dFosB act: activators of mouse delta FosB homodimer; P13346; purified delta FosB, TAMRA-CDK5 oligo fluorescence polarization; percent of positive-control signal above neutral wells; activation, % at 25 µM; 340,000 tested, 0.99% active; AID 493131;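 active means mean activation above about 17%, with every replicate also reaching it, limit read from the data, passing the limit was not always enough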
Target sequence (P13346 whole entry, looked up): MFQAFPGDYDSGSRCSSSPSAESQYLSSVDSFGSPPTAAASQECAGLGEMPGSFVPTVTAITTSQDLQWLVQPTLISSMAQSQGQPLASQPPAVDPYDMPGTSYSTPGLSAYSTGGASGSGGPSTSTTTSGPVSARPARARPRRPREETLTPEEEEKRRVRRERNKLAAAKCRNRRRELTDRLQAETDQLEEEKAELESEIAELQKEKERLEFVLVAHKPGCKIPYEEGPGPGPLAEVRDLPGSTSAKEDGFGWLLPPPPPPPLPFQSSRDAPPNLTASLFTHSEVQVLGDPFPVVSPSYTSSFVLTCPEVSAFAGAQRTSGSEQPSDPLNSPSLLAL
Dyrk1A ADPGlo: blocks rat Dyrk1A kinase activity | inhibition, % at 12.5 µM | 310,000 tested, 0.43% active | Q63470 | ADP-Glo luminescence, NFATc1 peptide; in the data active means inhibition above about 50%;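 further: plate controls were vehicle with enzyme for no effect and no enzyme for full effect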
CAL PDZ FP-1: blocks peptide binding to human CAL PDZ domain; Q9HD26; purified CAL PDZ, TMR-peptide fluorescence polarization, 1 h; inhibition, % at 20 µM; 330,000 tested, 0.02% active; AID 504414;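 active means highest replicate inhibition of at least 40%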;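 further: plate controls were DMSO neutral control wells for no effect and unlabeled competitor peptide control wells for full effect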
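Control set: unlabelled peptide and DMSO controls / Material: purified CerCALP PDZ construct / Timing: 1 h incubation at room temperature before polarization reading / Doses: 20 µM, one dose / Detection: fluorescence polarization (mP)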
CDK5 p35 inh: blocks human CDK5/p35 kinase activity | inhibition, % at 10 µM | Recombinant CDK5/p35, ADP-Glo luminescence, 60 min | Q00535+Q15078 | 330,000 tested, 0.01% active;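 active means highest replicate inhibition of at least 50% and at least 75% of replicates reaching 50%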;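 further: plate controls were DMSO neutral control for no effect and GW8510 at 10 µM for full effect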
Rtt109 HAT inh: inhibitors of Candida albicans Rtt109/Vps75 histone acetyltransferase; 330,000 tested, 0.16% active; AID 540336; Q5AAJ8; inhibition, % at 34.9 µM; purified Rtt109/Vps75, ThioGlo CoA-SH fluorescence, 4 h;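 active means inhibition of at least 50% in every replicate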
Target sequence (Q5AAJ8 whole entry, looked up): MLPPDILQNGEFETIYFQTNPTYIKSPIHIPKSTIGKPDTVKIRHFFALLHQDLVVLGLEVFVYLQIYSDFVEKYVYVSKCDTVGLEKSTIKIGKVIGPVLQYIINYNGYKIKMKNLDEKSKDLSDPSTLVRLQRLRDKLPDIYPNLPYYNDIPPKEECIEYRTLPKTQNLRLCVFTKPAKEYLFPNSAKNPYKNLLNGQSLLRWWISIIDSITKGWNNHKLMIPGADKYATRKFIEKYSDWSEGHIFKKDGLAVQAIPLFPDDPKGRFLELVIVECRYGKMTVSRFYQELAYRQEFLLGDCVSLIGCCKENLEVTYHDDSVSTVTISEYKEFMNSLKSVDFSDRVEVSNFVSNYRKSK
CAL PDZ FP-2: inhibitors of human CAL PDZ peptide binding; inhibition, % at 24.9 µM; 300,000 tested, 0.92% active; purified CAL PDZ, TMR-peptide fluorescence polarization, 1 h; AID 602252;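 active means mean inhibition of at least 30% with at least half of replicates also reaching 30%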;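 further: 0% = DMSO neutral control and 100% = excess unlabeled competitor peptide PRC23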
Starred values were filed as active, the others as inactive. This is a sample that favours compounds with a hit; in the whole collection about 2.2% have one here.

Results for Cc1cc(C)cc(NC(=O)COc2coc(CN3CCc4ccccc4C3)cc2=O)c1 ?
dFosB act: 1.0; Dyrk1A ADPGlo: -2.5; CAL PDZ FP-1: -1.1; CDK5 p35 inh: 0.2; Rtt109 HAT inh: 1.1; CAL PDZ FP-2: -1.1

What do the screens show for `CC1CCN(CCCNC(=O)c2ccc3c(=O)n(Cc4ccc(Cl)cc4)c(=S)[nH]c3c2)CC1`?
dFosB act: -46.3; Dyrk1A ADPGlo: 1.2; CAL PDZ FP-1: 66.1*; CDK5 p35 inh: -1.1; Rtt109 HAT inh: -0.4; CAL PDZ FP-2: -0.7

Results for CCOc1ccc(S(=O)(=O)N2Cc3ccccc3CC2C(=O)O)cc1 (stereo not given) ?
dFosB act: 0.3; Dyrk1A ADPGlo: 3.0; CAL PDZ FP-1: 0.8; CDK5 p35 inh: -3.2; Rtt109 HAT inh: -3.2; CAL PDZ FP-2: 51.0*

How did Cc1cc(C)cc(C(=O)Nc2ccc3[nH]c(=O)[nH]c3c2)c1 do in these assays?
dFosB act: 3.2; Dyrk1A ADPGlo: -2.6; CAL PDZ FP-1: -0.9; CDK5 p35 inh: 0.1; Rtt109 HAT inh: 4.3; CAL PDZ FP-2: -2.6

Results for CC1CCc2c(sc(N)c2C(N)=O)C1 (stereo not given) ?
dFosB act: -15.4; Dyrk1A ADPGlo: 15.6; CAL PDZ FP-1: -1.9; CDK5 p35 inh: -0.2; Rtt109 HAT inh: 50.5*; CAL PDZ FP-2: -4.1

Results for CCCNC(=O)CCCCn1c(=S)[nH]c2c([nH]c3ccc(OC)cc32)c1=O ?
dFosB act: 10.1; Dyrk1A ADPGlo: -3.8; CAL PDZ FP-1: 0.5; CDK5 p35 inh: -1.1; Rtt109 HAT inh: 2.9

Results for Cc1cc(Br)ccc1NC(=S)N1CCOCC1 ?
dFosB act: -1.4; Dyrk1A ADPGlo: 6.1; CAL PDZ FP-1: -1.2; CDK5 p35 inh: 0.7; Rtt109 HAT inh: -6.6; CAL PDZ FP-2: -7.6

What do the screens show for `Cc1ccc(C(=O)NC2CCCN(c3ccc(C(F)(F)F)cn3)C2)cn1` (stereo not given)?
dFosB act: -8.1; Dyrk1A ADPGlo: 2.4; CAL PDZ FP-1: 0.2; CDK5 p35 inh: 1.8; Rtt109 HAT inh: -4.9; CAL PDZ FP-2: 44.9*

How did CCn1c(SCC(=O)N2CCN(C)CC2)nc2c1c(=O)n(C)c(=O)n2C do in these assays?
dFosB act: -4.2; Dyrk1A ADPGlo: -7.1; CAL PDZ FP-1: -2.3; CDK5 p35 inh: 3.5; Rtt109 HAT inh: 9.9; CAL PDZ FP-2: -0.6

What do the screens show for `O=C(c1ccc(CS(=O)c2cccc(Cl)c2)o1)N1CCCCCC1` (stereo not given)?
dFosB act: -0.2; Dyrk1A ADPGlo: 0.4; CAL PDZ FP-1: 0.2; CDK5 p35 inh: 1.3; Rtt109 HAT inh: -2.3; CAL PDZ FP-2: -8.9

What do the screens show for `O=c1cc2oc3cc(O)c(O)cc3c(-c3ccccc3O)c-2cc1O`?
dFosB act: -112.3; Dyrk1A ADPGlo: -2.6; CAL PDZ FP-1: 46.6*; CDK5 p35 inh: 0.9; Rtt109 HAT inh: -4.0; CAL PDZ FP-2: 26.3

How did N=c1n(CCN2CCCCC2)c2ccccc2n1CC(O)c1ccc(Cl)c(Cl)c1 (stereo not given) do in these assays?
dFosB act: -7.8; CAL PDZ FP-1: -4.0; CDK5 p35 inh: 0.9; Rtt109 HAT inh: 57.9*; CAL PDZ FP-2: -0.3

How did Cc1cc(-c2nnc(CCC(=O)N(C)Cc3cccc4ccccc34)o2)no1 do in these assays?
dFosB act: 3.7; Dyrk1A ADPGlo: 10.7; CAL PDZ FP-1: -0.5; CDK5 p35 inh: -1.9; Rtt109 HAT inh: -2.0

How did COc1ccccc1N1CCN(C(=O)CCc2nnc3ccc(N4CCC(C)CC4)nn23)CC1 do in these assays?
dFosB act: -10.6; Dyrk1A ADPGlo: 4.1; CAL PDZ FP-1: -0.8; CDK5 p35 inh: 0.9; Rtt109 HAT inh: 27.1

How did COc1ccc(CCN(C)C(=O)C2CCN(Cc3cccc(OC)c3OC)CC2)cc1OC do in these assays?
dFosB act: 0.8; Dyrk1A ADPGlo: 6.7; CAL PDZ FP-1: 3.8; CDK5 p35 inh: -0.7; Rtt109 HAT inh: 4.4; CAL PDZ FP-2: 37.2*

What do the screens show for `Cc1cc(NC(=O)CCCN2C(=O)/C(=C/c3ccccc3Cl)SC2=S)no1`?
dFosB act: 36.9*; Dyrk1A ADPGlo: 2.3; CAL PDZ FP-1: -1.5; CDK5 p35 inh: 1.2; Rtt109 HAT inh: -7.7; CAL PDZ FP-2: -5.6

How did O=S(=O)(NC1CC1)c1ccc(S(=O)(=O)N2CCN3CCCC3C2)cc1 (stereo not given) do in these assays?
dFosB act: -2.1; Dyrk1A ADPGlo: -2.2; CAL PDZ FP-1: -1.7; CDK5 p35 inh: -2.7; Rtt109 HAT inh: -4.0; CAL PDZ FP-2: -13.8

What do the screens show for `CCOC(=O)c1c(C)n(C)c2cc(Br)c(OC)cc12`?
dFosB act: -4.1; Dyrk1A ADPGlo: -1.4; CAL PDZ FP-1: -0.6; CDK5 p35 inh: -0.8; Rtt109 HAT inh: -16.3; CAL PDZ FP-2: -3.6

Results for O=C(COC(=O)C1=COCCO1)Nc1ncc(C(F)(F)F)cc1Cl ?
dFosB act: -11.0; Dyrk1A ADPGlo: 2.1; CAL PDZ FP-1: -1.6; CDK5 p35 inh: -2.7; Rtt109 HAT inh: -0.3; CAL PDZ FP-2: 0.5

What do the screens show for `O=C(O)Cc1sc(-c2ccccc2)nc1-c1ccccc1`?
dFosB act: -6.7; Dyrk1A ADPGlo: 0.9; CAL PDZ FP-1: 0.3; CDK5 p35 inh: -1.1; Rtt109 HAT inh: 9.1; CAL PDZ FP-2: -2.4

Results for C/C(=N\NC(=O)c1nnn(-c2nonc2N)c1CSc1ccccc1)c1cccnc1 ?
dFosB act: -1.7; Dyrk1A ADPGlo: 1.8; CAL PDZ FP-1: -2.3; CDK5 p35 inh: 0.3; Rtt109 HAT inh: 8.3; CAL PDZ FP-2: -0.6

What do the screens show for `COc1ccccc1NC(=O)CN1CCC(c2nc3ccc(C)cc3[nH]2)CC1`?
dFosB act: -12.8; Dyrk1A ADPGlo: 2.9; CAL PDZ FP-1: -0.9; CDK5 p35 inh: -1.7; CAL PDZ FP-2: 93.1*

What do the screens show for `Cc1c(C(=O)Oc2cccc3cccnc23)oc2ccccc12`?
dFosB act: -7.9; CAL PDZ FP-1: -0.3; CDK5 p35 inh: -0.2; Rtt109 HAT inh: 1.6; CAL PDZ FP-2: 39.4*

Results for CCn1c(SCc2ccc(F)cc2)nnc1C1CCN(S(=O)(=O)c2ccc(OC)cc2)CC1 ?
dFosB act: -9.7; Dyrk1A ADPGlo: 4.5; CAL PDZ FP-1: -2.0; CDK5 p35 inh: 2.6; Rtt109 HAT inh: 17.5; CAL PDZ FP-2: 48.9*

Results for Cc1sc2nc(SCC(=O)NCc3ccco3)n(-c3ccccc3)c(=O)c2c1C ?
dFosB act: 2.3; Dyrk1A ADPGlo: 5.2; CAL PDZ FP-1: -2.0; CDK5 p35 inh: 0.1; Rtt109 HAT inh: -2.2; CAL PDZ FP-2: -1.6

Results for CN(C)S(=O)(=O)Oc1cc(Cl)ccc1C(=O)Nc1ccc(F)cc1F ?
dFosB act: -4.8; Dyrk1A ADPGlo: -3.9; CAL PDZ FP-1: -0.1; CDK5 p35 inh: 0.0; Rtt109 HAT inh: 2.0; CAL PDZ FP-2: -3.6

What do the screens show for `COc1ccc(C(C[N+](=O)[O-])c2c(-c3ccccc3)cc3ccccn23)cc1` (stereo not given)?
dFosB act: -11.7; Dyrk1A ADPGlo: 4.2; CAL PDZ FP-1: -1.3; CDK5 p35 inh: -0.4; Rtt109 HAT inh: 12.5; CAL PDZ FP-2: 84.7*
